Source: ChEMBL document CHEMBL1123478, “Synthesis and antineoplastic activity of bis[[[(alkylamino)carbonyl]oxy]methyl]-substituted 3-pyrrolines as prodrugs of tumor inhibitory pyrrole bis(carbamates)” (1986)
“And” between values parts separate entries of the source, which are not always exact repeats. Equal entries are not always repeated.

How the values were obtained:
[1] = tested on: Mus musculus; experiment: Body weight difference the relation of the test animal to control animal weight was calculated at the 120 mg/kg doses; format: functional
Summary of the method: (§1)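 P388 leukemia ascitic fluid implanted intraperitoneally into CD2F1 mice. Dosing was intraperitoneal, starting 24 h after inoculation, once daily for five doses, as a suspension in saline and Tween 80 made fresh each day. Some compounds were given in Klucel (hydroxypropylcellulose) or in saline/Tween/alcohol instead. Acute toxicity was checked on day 5 and the study was evaluated on day 30.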

[2] = tested on: Mus musculus; experiment: Body weight difference the relation of the test animal to control animal weight was calculated at the 15 mg/kg doses; format: functional; summary of the method: as §1
[3] = tested on: Mus musculus; experiment: Body weight difference the relation of the test animal to control animal weight was calculated at the 30 mg/kg doses; format: functional; summary of the method: as §1
[4] = tested on: Mus musculus; experiment: Body weight difference the relation of the test animal to control animal weight was calculated at the 60 mg/kg doses; format: functional; summary of the method: as §1
[5] = tested on: Mus musculus; experiment: Body weight difference the relation of the test animal to control animal weight was calculated at the 7.5 mg/kg doses; format: functional; summary of the method: as §1
[6] = tested on: Mus musculus; experiment: Tumor cell population at the end of treatment relative to its size at the beginning of the treatment was calculated at the 15 mg/kg doses; format: functional; summary of the method: as §1
[7] = tested on: Mus musculus; experiment: Tumor cell population at the end of treatment relative to its size at the beginning of the treatment was calculated at the 30 mg/kgd oses; format: functional; conditions: dose 30 mg/kg; summary of the method: as §1
[8] = tested on: Mus musculus; experiment: Tumor cell population at the end of treatment relative to its size at the beginning of the treatment was calculated at the 7.5 mg/kg doses; format: functional; summary of the method: as §1
[9] = tested on: P388; experiment: Compound was tested for antitumor activity against P388 lymphocytic leukemia at the dose 15 mg/kg; format: functional, Mus musculus; summary of the method: as §1
[10] = tested on: P388; experiment: Compound was tested for antitumor activity against P388 lymphocytic leukemia at the dose 30 mg/kg; format: functional, Mus musculus; summary of the method: as §1
[11] = tested on: P388; experiment: Compound was tested for antitumor activity against P388 lymphocytic leukemia at the dose 7.5 mg/kg; format: functional, Mus musculus; summary of the method: as §1
[12] = Rate constants were calculated for the compound by linear regression analysis
[13] = tested on: Mus musculus; experiment: Body weight difference the relation of the test animal to control animal weight was calculated at the 100 mg/kg doses; format: functional; summary of the method: as §1
[14] = tested on: Mus musculus; experiment: Body weight difference the relation of the test animal to control animal weight was calculated at the 200 mg/kg doses; format: functional; summary of the method: as §1
[15] = tested on: Mus musculus; experiment: Body weight difference the relation of the test animal to control animal weight was calculated at the 400 mg/kg doses; format: functional; summary of the method: as §1
[16] = tested on: Mus musculus; experiment: Body weight difference the relation of the test animal to control animal weight was calculated at the 50 mg/kg doses; format: functional; summary of the method: as §1
[17] = tested on: P388; experiment: Compound was tested for antitumor activity against P388 lymphocytic leukemia at the dose 100 mg/kg; format: functional, Mus musculus; summary of the method: as §1
[18] = tested on: P388; experiment: Compound was tested for antitumor activity against P388 lymphocytic leukemia at the dose 200 mg/kg; format: functional, Mus musculus; summary of the method: as §1
[19] = tested on: P388; experiment: Compound was tested for antitumor activity against P388 lymphocytic leukemia at the dose 400 mg/kg; format: functional, Mus musculus; summary of the method: as §1
[20] = tested on: P388; experiment: Compound was tested for antitumor activity against P388 lymphocytic leukemia at the dose 50 mg/kg; format: functional, Mus musculus; summary of the method: as §1
[21] = tested on: Mus musculus; experiment: Body weight difference the relation of the test animal to control animal weight was calculated at the 12.5 mg/kg doses; format: functional; summary of the method: as §1
[22] = tested on: Mus musculus; experiment: Body weight difference the relation of the test animal to control animal weight was calculated at the 25 mg/kg doses; format: functional; summary of the method: as §1
[23] = tested on: Mus musculus; experiment: Tumor cell population at the end of treatment relative to its size at the beginning of the treatment was calculated at the 25 mg/kg doses; format: functional; summary of the method: as §1
[24] = tested on: Mus musculus; experiment: Tumor cell population at the end of treatment relative to its size at the beginning of the treatment was calculated at the 50 mg/kg doses; format: functional; summary of the method: as §1
[25] = tested on: Mus musculus; experiment: Tumor cell population at the end of treatment relative to its size at the beginning of the treatment was calculated at the 100 mg/kg doses; format: functional; summary of the method: as §1
[26] = tested on: Mus musculus; experiment: Tumor cell population at the end of treatment relative to its size at the beginning of the treatment was calculated at the 12.5 mg/kg doses; format: functional; summary of the method: as §1
[27] = tested on: P388; experiment: Compound was tested for antitumor activity against P388 lymphocytic leukemia at the dose 12.5 mg/kg; format: functional, Mus musculus; summary of the method: as §1
[28] = tested on: P388; experiment: Compound was tested for antitumor activity against P388 lymphocytic leukemia at the dose 25 mg/kg; format: functional, Mus musculus; summary of the method: as §1
[29] = tested on: Mus musculus; experiment: Body weight difference the relation of the test animal to control animal weight was calculated at the 240 mg/kg doses; format: functional; summary of the method: as §1
[30] = tested on: P388; experiment: Compound was tested for antitumor activity against P388 lymphocytic leukemia at the dose 60 mg/kg; format: functional, Mus musculus; summary of the method: as §1
[31] = tested on: P388; experiment: Compound was tested for antitumor activity against P388 lymphocytic leukemia at the dose 120 mg/kg; format: functional, Mus musculus; summary of the method: as §1
[32] = tested on: P388; experiment: Compound was tested for antitumor activity against P388 lymphocytic leukemia at the dose 240 mg/kg; format: functional, Mus musculus; summary of the method: as §1
[33] = tested on: Mus musculus; experiment: Body weight difference the relation of the test animal to control animal weight was calculated at the 480 mg/kg doses; format: functional; summary of the method: as §1
[34] = tested on: Mus musculus; experiment: Tumor cell population at the end of treatment relative to its size at the beginning of the treatment was calculated at the 120 mg/kg doses; format: functional; summary of the method: as §1
[35] = tested on: Mus musculus; experiment: Tumor cell population at the end of treatment relative to its size at the beginning of the treatment was calculated at the 240 mg/kg doses; format: functional; summary of the method: as §1
[36] = tested on: Mus musculus; experiment: Tumor cell population at the end of treatment relative to its size at the beginning of the treatment was calculated at the 480 mg/kg doses; format: functional; summary of the method: as §1
[37] = tested on: Mus musculus; experiment: Tumor cell population at the end of treatment relative to its size at the beginning of the treatment was calculated at the 60 mg/kg doses; format: functional; summary of the method: as §1
[38] = tested on: P388; experiment: Compound was tested for antitumor activity against P388 lymphocytic leukemia at the dose 480 mg/kg; format: functional, Mus musculus; summary of the method: as §1
[39] = tested on: Mus musculus; experiment: Tumor cell population at the end of treatment relative to its size at the beginning of the treatment was calculated at the 150 mg/kg doses; format: functional; conditions: dose 15 mg/kg; in the assay text read “15 mg/kg doses” for “150 mg/kg doses”; summary of the method: as §1

## CC(C)NC(=O)OCc1cn(C)c(-c2ccccc2)c1COC(=O)NC(C)C
[1]
  BDW: -4.6 g
[2]
  BDW: -0.1 g
[3]
  BDW: -2.3 g
[4]
  BDW: -4 g
[5]
  BDW: 0.1 g
[6]
  KE: -0.04
[7]
  KE: -0.15
[8]
  KE: -0.04
[9]
  T/C: 148%
[10]
  T/C: 100%
[11]
  T/C: 127%
[12]
  K': 0.0935 abs/time

## Cc1c(COC(=O)NC(C)C)c(COC(=O)NC(C)C)c(-c2ccccc2)n1C
[12]
  K': 1.68 abs/time

## CC(C)NC(=O)OCC1=C(COC(=O)NC(C)C)C(C)(C)N(C)C1c1ccccc1 (configuration not stated)
[13]
  BDW: -0.3 g
[14]
  BDW: -0.1 g
[15]
  BDW: -2.3 g
[16]
  BDW: 0.5 g
[17]
  T/C: 113%
[18]
  T/C: 108%
[19]
  T/C: 107%
[20]
  T/C: 108%

## CC(C)NC(=O)OCC1=C(COC(=O)NC(C)C)C(c2ccccc2)N(C)C1 (configuration not stated)
[13]
  BDW: -2.2 g
[21]
  BDW: 0 g
[22]
  BDW: -0.9 g
[16]
  BDW: -2 g
[23]
  KE: 0
[24]
  KE: 0.53
[25]
  KE: 5.18
[26]
  KE: 0.84
[17]
  T/C: 225%
[27]
  T/C: 121%
[28]
  T/C: 136%
[20]
  T/C: 145%

## CC(C)NC(=O)OCc1cn(C)c(-c2ccc(F)cc2)c1COC(=O)NC(C)C
[2]
  BDW: -0.4 g
[3]
  BDW: -2.2 g
[4]
  BDW: -2.7 g
[6]
  KE: 0.04
[7]
  KE: 0.21
[9]
  T/C: 145%
[10]
  T/C: 188%
[12]
  K': 0.0516 abs/time

## COc1ccc2c(c1)CCn1cc(COC(=O)NC(C)C)c(COC(=O)NC(C)C)c1-2
[2]
  BDW: -3 g
[3]
  BDW: -3.1 g
[5]
  BDW: -2.6 g
[6]
  KE: -0.04
[8]
  KE: 0.16
[9]
  T/C: 125%
[11]
  T/C: 175%
[12]
  K': 0.449 abs/time

## CC(C)NC(=O)OCC1=C(COC(=O)NC(C)C)C(c2ccc(Cl)c(Cl)c2)N(C)C1 (configuration not stated)
[1]
  BDW: -1.6 g
[29]
  BDW: -2.5 g
[4]
  BDW: -1.3 g
[30]
  T/C: 110%
[31]
  T/C: 117%
[32]
  T/C: 119%

## CC(C)NC(=O)OCc1cn2c(c1COC(=O)NC(C)C)-c1cc(Cl)c(Cl)cc1CC2
[1]
  BDW: -2.2 g
[29]
  BDW: -2.3 g
[33]
  BDW: -3.2 g
[4]
  BDW: -0.4 g
[34]
  KE: -0.68
[35]
  KE: 0.1
[36]
  KE: 5.05
[37]
  KE: -1.54
[30]
  T/C: 86%
[31]
  T/C: 130%
[38]
  T/C: 185%
[12]
  K': 0.00154 abs/time
[32]
  T/C: 137%

## CNC(=O)OCC1=C(COC(=O)NC)[C@@H](c2ccccc2)N(C)[C@H]1c1ccccc1
[13]
  BDW: -4.3 g
[21]
  BDW: -0.1 g
[22]
  BDW: -1.4 g
[16]
  BDW: -1.7 g
[23]
  KE: 0
[24]
  KE: 1.06
[26]
  KE: -1.16
[27]
  T/C: 116%
[28]
  T/C: 136%
[20]
  T/C: 154%

## COc1ccc(-c2c(COC(=O)NC(C)C)c(COC(=O)NC(C)C)cn2C)cc1
[2]
  BDW: 0 g
[3]
  BDW: 0.4 g
[4]
  BDW: -0.8 g
[39]
  KE: -0.06
[7]
  KE: -0.08
[37]
  KE: 0.1
[9]
  T/C: 123%
[10]
  T/C: 117%
[30]
  T/C: 164%
[12]
  K': 0.231 abs/time

## CC(C)NC(=O)OCC1=C(COC(=O)NC(C)C)C(c2ccc(F)cc2)N(C)C1 (configuration not stated)
[1]
  BDW: -2.7 g
[29]
  BDW: -2.7 g
[4]
  BDW: -0.2 g
[30]
  T/C: 112%
[31]
  T/C: 131%
[32]
  T/C: 137%

## COc1ccc(C2C(COC(=O)NC(C)C)=C(COC(=O)NC(C)C)CN2C)cc1 (configuration not stated)
[1]; 120 mg/kg
  BDW: -1.9 g and -1.2 g
[30]
  T/C: 158%
[31]
  T/C: 110%

## CC(C)NC(=O)OCC1=C(COC(=O)NC(C)C)[C@@H](c2ccccc2)N(C)[C@H]1c1ccccc1
[13]
  BDW: -3 g
[21]
  BDW: 0 g
[22]
  BDW: -1.2 g
[16]
  BDW: -2.3 g
[23]
  KE: 0.16
[24]
  KE: 0.53
[25]
  KE: 3.06
[26]
  KE: -0.9
[17]
  T/C: 189%
[27]
  T/C: 120%
[28]
  T/C: 139%
[20]
  T/C: 145%

## CC(C)NC(=O)OCc1cn(C)c(-c2ccc(Cl)c(Cl)c2)c1COC(=O)NC(C)C
[1]
  BDW: -1.6 g
[29]
  BDW: -2.7 g
[33]
  BDW: -3.6 g
[4]
  BDW: -0.8 g
[34]
  KE: -0.39
[35]
  KE: 2.43
[36]
  KE: 3.4
[37]
  KE: -1.15
[30]
  T/C: 117%
[31]
  T/C: 133%
[38]
  T/C: 169%
[12]
  K': 0.00605 abs/time
[32]
  T/C: 160%
